# Measured values published in ChEMBL document CHEMBL1828575, “Design, synthesis and antiproliferative activities of biarylolefins based on polyhydroxylated and carbohydrate scaffolds” (Eur J Med Chem, 2011).
# Key:
# Type in all cases: functional
# [1] = tested on: SK-MEL-5; assay: Antitumor activity against human SK-MEL-5 cells after 48 hrs by SRB assay; conditions: SK-MEL-5, 48 h
# Outline: (§1)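 NCI60 panel cells grown in RPMI 1640 with 5% FBS and 2 mM L-glutamine, plated at 5000–40,000 cells/well and preincubated 24 h at 37 °C, 5% CO₂. Compound was added from DMSO at five concentrations, 10-fold or 1/2 log dilutions, then incubated 48 h.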
# [2] = tested on: Malme-3M; assay: Antitumor activity against human MALME-3M cells after 48 hrs by SRB assay
# Outline: (§2)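 NCI60 panel in RPMI 1640 with 5% FBS and 2 mM L-glutamine. Cells were plated at 5000–40,000/well by doubling time, held 24 h, then time-zero plates were TCA-fixed. Five concentrations (10-fold or half-log dilutions of DMSO stocks) were applied for 48 h at 37 °C, 5% CO2. Cells were fixed with cold TCA (10% final adherent, 16% suspension) and stained with 0.4% SRB. Bound dye was dissolved in 10 mM Tris and read at 515 nm. GI50, TGI and LC50 were calculated per line.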
# [3] = tested on: OVCAR-5; assay: Cytotoxicity against human OVCAR5 cells assessed as cellular growth at 10 uM after 48 hrs by SRB assay
# Outline: (§3)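 NCI-60 panel lines grown in RPMI 1640 with 5% FBS and 2 mM L-glutamine. Plated at 5000–40,000 cells/well and preincubated 24 h at 37 °C, 5% CO₂, with time-zero plates fixed in TCA. Compounds, dissolved in DMSO and diluted in medium, were applied for 48 h. Cells were TCA-fixed (10% final for adherent, 16% for suspension) and stained with 0.4% SRB in 1% acetic acid. Dye was solubilised in 10 mM Tris base and read at 515 nm; growth was expressed as a percentage of untreated control.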
# [4] = tested on: SF-268; assay: Antitumor activity against human SF268 cells after 48 hrs by SRB assay; conditions: SF-268, 48 h; outline: as §2
# [5] = tested on: M14; assay: Cytotoxicity against human M14 cells assessed as cellular growth at 10 uM after 48 hrs by SRB assay
# Outline: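 NCI60 single-dose screen of cells in RPMI 1640 with 5% FBS and 2 mM L-glutamine, preincubated 24 h at 37 °C, 5% CO₂. Cells were then exposed 48 h to compound added from DMSO stock. TCA-fixed, stained with 0.4% SRB in 1% acetic acid, dye solubilised in 10 mM Tris base and read at 515 nm. Growth is given as percent of untreated control.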
# [6] = Cytotoxicity against human NCI60 cells assessed as cellular growth at 10 uM after 48 hrs by SRB assay relative to untreated control; outline: as §3
# [7] = tested on: MDA-MB-435; assay: Antitumor activity against human MDA-MB-435 cells after 48 hrs by SRB assay; conditions: MDA-MB-435, 48 h; outline: as §2
# [8] = tested on: HL-60(TB); assay: Antitumor activity against human HL-60(TB) cells after 48 hrs by SRB assay; conditions: HL-60, 48 h
# Outline: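 NCI60 screen: cells grown in RPMI 1640 with 5% FBS and 2 mM L-glutamine, plated at 5000–40,000 cells/well by doubling time, preincubated 24 h at 37 °C with 5% CO2. Compounds were diluted from DMSO stocks and given for 48 h, at five concentrations for dose response. A time-zero plate was TCA-fixed. Cells were TCA-fixed, stained with 0.4% SRB and read at 515 nm, with growth expressed relative to untreated controls.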
# [9] = tested on: RPMI-8226; assay: Cytotoxicity against human RPMI8226 cells assessed as cellular growth at 10 uM after 48 hrs by SRB assay; outline: as §3
# [10] = tested on: IGROV-1; assay: Antitumor activity against human IGROV1 cells after 48 hrs by SRB assay; conditions: IGROV-1, 48 h; outline: as §2
# [11] = tested on: HCC 2998; assay: Antitumor activity against human HCC2998 cells after 48 hrs by SRB assay; conditions: HCC 2998, 48 h; outline: as §2
# [12] = tested on: TK-10; assay: Antitumor activity against human TK10 cells after 48 hrs by SRB assay; conditions: TK-10, 48 h; outline: as §1
# [13] = tested on: SK-OV-3; assay: Cytotoxicity against human SKOV3 cells assessed as cellular growth at 10 uM after 48 hrs by SRB assay; outline: as §3
# [14] = tested on: RXF 393; assay: Antitumor activity against human RXF393 cells after 48 hrs by SRB assay; conditions: RXF 393, 48 h; outline: as §2
# [15] = tested on: UACC-62; assay: Antitumor activity against human UACC62 cells after 48 hrs by SRB assay; conditions: UACC-62, 48 h; outline: as §1
# [16] = tested on: HCT-116; assay: Antitumor activity against human HCT116 cells after 48 hrs by SRB assay; conditions: HCT-116, 48 h; outline: as §2
# [17] = tested on: NCI-H322M; assay: Antitumor activity against human NCI-H322M cells after 48 hrs by SRB assay; outline: as §2
# [18] = tested on: HT-29; assay: Antiproliferative activity against human HT-29 cells after 48 hrs by SRB assay; conditions: HT-29, 48 h; outline: as §2
# [19] = tested on: MOLT-4; assay: Cytotoxicity against human MOLT4 cells assessed as cellular growth at 10 uM after 48 hrs by SRB assay; outline: as §3
# [20] = tested on: OVCAR-3; assay: Cytotoxicity against human OVCAR3 cells assessed as cellular growth at 10 uM after 48 hrs by SRB assay; outline: as §3
# [21] = read-out: pLC50 (the source's name) (converted)
# [22] = read-out: LC50 (the source's name)
smiles,measurement,setting,value
COc1ccc(/C(=C2\O[C@@H]([C@H]3COC(C)(C)O3)[C@H]3OC(C)(C)O[C@@H]23)c2cc(OC)c(OC)c(OC)c2)cc1O,GI50,[1],4.07 µM
same,LC50,[1],51.4 µM
same,TGI,[1],15.4 µM
same,GI50,[2],2.07 µM
same,LC50 (concentration killing 50% of cells present at time zero),[2],> 100 µM
same,TGI,[2],5.59 µM
same,Activity,[3],92.89%
same,LC50 (concentration killing 50% of cells relative to time zero),[4],> 100 µM
same,GI50,[4]; read-out: GI50,7.96 µM
same,TGI,[4]; read-out: TGI,53.6 µM
same,GI50,[4]; read-out: pGI50 (converted),7.94 µM
same,CC50,[4]; [21],> 100 µM
same,TGI,[4]; read-out: pTGI (converted),53.7 µM
same,Activity,[5],19.53%
same,Activity,[6],66%
same,GI50,[7],3.61 µM
same,TGI,[7],17.5 µM
same,CC50,[7]; [22],> 100 µM
same,GI50,[8]; read-out: GI50,6.48 µM
same,CC50,[8]; [22],> 100 µM
same,TGI,[8]; read-out: TGI,56.8 µM
same,GI50,[8]; read-out: pGI50 (converted),1.62 µM
same,CC50,[8]; [21],> 100 µM
same,TGI,[8]; read-out: pTGI (converted),56.2 µM
same,Activity,[9],36.38%
same,GI50,[10]; read-out: GI50,45.1 µM
same,CC50,[10]; [22],> 100 µM
same,TGI,[10]; read-out: TGI,> 100 µM
same,GI50,[10]; read-out: pGI50 (converted),44.7 µM
same,CC50,[10]; [21],> 100 µM
same,TGI,[10]; read-out: pTGI,> 100 µM
same,GI50,[11]; read-out: GI50,31.1 µM
same,CC50,[11]; [22],> 100 µM
same,TGI,[11]; read-out: TGI,80.4 µM
same,GI50,[11]; read-out: pGI50 (converted),30.9 µM
same,CC50,[11]; [21],> 100 µM
same,TGI,[11]; read-out: pTGI (converted),81.3 µM
same,GI50,[12]; read-out: GI50,3.66 µM
same,CC50,[12]; [22],> 100 µM
same,TGI,[12]; read-out: TGI,86.3 µM
same,GI50,[12]; read-out: pGI50 (converted),36.3 µM
same,CC50,[12]; [21],> 100 µM
same,TGI,[12]; read-out: pTGI (converted),87.1 µM
same,Activity,[13],90.14%
same,GI50,[14],2.54 µM
same,TGI,[14],5.99 µM
same,CC50,[14]; [22],32.6 µM
same,GI50,[15]; read-out: GI50,22.9 µM
same,CC50,[15]; [22],> 100 µM
same,TGI,[15]; read-out: TGI,57.6 µM
same,GI50,[15]; read-out: pGI50 (converted),22.9 µM
same,CC50,[15]; [21],> 100 µM
same,TGI,[15]; read-out: pTGI (converted),57.5 µM
same,GI50,[16],> 100 µM
same,LC50 (concentration giving 50% net cell kill),[16],> 100 µM
same,TGI,[16],> 100 µM
same,GI50,[17]; read-out: GI50,9.6 µM
same,CC50,[17]; [22],> 100 µM
same,TGI,[17]; read-out: TGI,> 100 µM
same,GI50,[17]; read-out: pGI50 (converted),9.55 µM
same,CC50,[17]; [21],> 100 µM
same,TGI,[17]; read-out: pTGI,> 100 µM
same,LC50 (50% net cell kill),[18],> 100 µM
same,GI50,[18]; read-out: GI50,4.1 µM
same,TGI,[18]; read-out: TGI,17.8 µM
same,GI50,[18]; read-out: pGI50 (converted),4.07 µM
same,CC50,[18]; [21],> 100 µM
same,TGI,[18]; read-out: pTGI (converted),17.8 µM
same,Activity,[19],60.46%
same,Activity,[20],58.27%
